Experiment [1] relates to SH-SY5Y cells. Nature of the experiment: Intracellular calcium / calcium influx in SH-SY5Y cells. It counts as cell-based, human. Particulars: for inhibition of prorenin-induced calcium influx: 1 μmol/L inhibitor.
Experiment [2] deals with PRR. The settings on record: cited from earlier work.
For experiment [3], the system named is hypertensive RA mice. The settings on record: systemic enalapril; cited from earlier work.
Experiment [4] relates to hypertensive RA mice. Nature of the experiment: Acute intracerebroventricular infusion, BP in renin-angiotensinogen. Format: in vivo, mouse. The settings on record: losartan 3 mmol/L, 10-minute icv infusion, n=4. In short, it runs like this: (§1)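 Test compound, scrambled peptide (1 mmol/L, control) or losartan was infused intracerebroventricularly over 10 minutes into hypertensive mice. BP was traced in real time before, during and after the infusion. The read-out was change in mean arterial pressure (ΔMAP).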

In experiment [5] the test system is DOCA-salt hypertensive mice. It counts as in vivo, mouse. The settings on record: losartan 3 mmol/L, 10-minute icv infusion, n=5. In short, it runs like this: as §1
Experiment [6] has as its system normotensive SHAM mice. As to the kind of experiment: Acute intracerebroventricular infusion, BP in normotensive SHAM mice. Format: in vivo, mouse. The settings on record: icv PRO20 1 mmol/L or losartan 3 mmol/L, n=4.
The subject of experiment [7] is ERK-1/2 phosphorylation, Neuro-2A cells. As to the kind of experiment: ERK-1/2 phosphorylation in Neuro-2A cells. It counts as cell-based, mouse. In short, it runs like this: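 Neuro-2A cells were kept in serum-free medium overnight, then pretreated with losartan 10 μmol/L for 30 minutes. They were then exposed for 15 minutes to prorenin (4 nmol/L), HRP (1 μmol/L) or test peptide (1 μmol/L). Total and phosphorylated ERK-1/2 were measured by Western blot. PRR knockdown cells were transfected with AAV-PRR-shRNA for 3 days.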

Experiment [8] relates to prorenin-induced hypertension, C57Bl/6J mice. Particulars: cited from earlier work.
Experiment [9] deals with DOCA-salt hypertension, mice. The settings on record: icv infusion of losartan; cited from earlier work.
Experiment [10] concerns ERK-1/2. The settings on record: cited from earlier work.
Experiment [11] concerns diabetic nephropathy. Particulars: cited from earlier work.
Experiment [12] has as its system spontaneously hypertensive rats. The settings on record: cited from earlier work.
Experiment [13] concerns diabetic hypertensive rats. The settings on record: cited from earlier work.
Experiment [14] concerns prorenin. Particulars: cited from earlier work.
In experiment [15] the target is (pro)renin receptor (PRR), human brain (Homo sapiens, UniProt O75787). Nature of the experiment: PRO20-FITC fluorescence binding to human brain sections. Particulars: PRO20-FITC 1 nmol/L, unlabeled human prorenin 1 μmol/L, human PVN. In short, it runs like this:
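Human PVN sections were incubated with FITC-labelled test peptide, 1 nmol/L with or without unlabelled human prorenin 1 μmol/L. For a concentration series (0.2, 0.5, 1, 2, 5 nmol/L), n=5–6 per concentration. Nuclei were stained with DAPI. Relative fluorescence units were total fluorescence density minus background in each image.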

In experiment [16] the test system is plasminogen-activator inhibitor 1 release. Particulars: prorenin 4 nmol/L; cited from earlier work.
In experiment [17] the target is (pro)renin receptor (PRR), mouse brain (Mus musculus, UniProt Q9CYN9). Nature of the experiment: PRO20-FITC fluorescence binding to mouse brain sections. Particulars: PRO20-FITC 5 nmol/L, unlabeled mouse prorenin 1 μmol/L, mouse PVN. Summed up:
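Mouse PVN sections were incubated with FITC-labelled test peptide, 5 nmol/L with or without unlabelled mouse prorenin 1 μmol/L. For a concentration series (1, 2, 5, 10, 20 nmol/L), n=5–6 per concentration. PVN from neuron-specific PRR-knockout mice was also examined. Nuclei were stained with DAPI. Relative fluorescence units were total fluorescence density minus background per image.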

Experiment [18] concerns prorenin-induced hypertension, C57Bl/6J mice. As to the kind of experiment: Pressor response to acute intracerebroventricular infusion of mouse prorenin. Format: in vivo. Particulars: mouse prorenin 2.4 μmol/L + scrambled peptide 100 μmol/L, 3 μL/min for 10 minutes, icv.
Where [19] appears, read: human prorenin 4 nmol/L, n=7–11/group.

(pro)renin receptor (PRR), human brain, sequence (O75787 17-350): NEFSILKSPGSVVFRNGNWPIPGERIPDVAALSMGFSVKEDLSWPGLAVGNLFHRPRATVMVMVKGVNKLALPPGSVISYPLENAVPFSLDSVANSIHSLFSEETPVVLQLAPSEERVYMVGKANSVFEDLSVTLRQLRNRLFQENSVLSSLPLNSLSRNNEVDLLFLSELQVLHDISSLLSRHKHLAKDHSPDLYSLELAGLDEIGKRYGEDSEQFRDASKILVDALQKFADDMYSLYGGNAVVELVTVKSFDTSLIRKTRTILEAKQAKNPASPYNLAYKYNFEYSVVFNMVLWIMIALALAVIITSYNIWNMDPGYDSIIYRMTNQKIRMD
(pro)renin receptor (PRR), mouse brain, sequence (Q9CYN9 18-350): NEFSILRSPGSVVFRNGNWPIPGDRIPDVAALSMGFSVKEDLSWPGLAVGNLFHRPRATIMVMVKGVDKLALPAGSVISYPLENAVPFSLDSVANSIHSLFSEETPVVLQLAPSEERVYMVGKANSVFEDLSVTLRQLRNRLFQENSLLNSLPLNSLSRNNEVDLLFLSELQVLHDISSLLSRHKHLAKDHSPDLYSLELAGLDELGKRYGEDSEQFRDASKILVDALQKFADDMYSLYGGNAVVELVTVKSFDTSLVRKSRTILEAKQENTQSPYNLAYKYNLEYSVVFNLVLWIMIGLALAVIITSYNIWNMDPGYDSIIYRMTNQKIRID

With `Nc1ncnc2c1ncn2[C@@H]1O[C@H](COP(=O)(O)OP(=O)(O)OP(=O)(O)O)[C@@H](O)[C@H]1O` [ATP], the “intracellular calcium in SH-SY5Y cells” value in experiment [1] (ATP 1 μmol/L, Fluo-4-AM, n=7–11/group) is given as “increased intracellular calcium”.

For `COCCCOc1cc(C[C@@H](C[C@H](N)[C@@H](O)C[C@H](C(=O)NCC(C)(C)C(N)=O)C(C)C)C(C)C)ccc1OC` [aliskiren], the “effect on renin or prorenin binding to the PRR” value in [2] is “does not alter renin or prorenin binding to the PRR”.

In the case of `C[C@H](CS)C(=O)N1CCC[C@H]1C(=O)O` [captopril], the “inhibition of prorenin-induced calcium influx” value in experiment [1] (setting [19]) is reported as “completely blocked”.

In the case of `CCOC(=O)[C@H](CCc1ccccc1)N[C@@H](C)C(=O)N1CCC[C@H]1C(=O)O` [enalapril], in [3], the “effect on BP in RA mice, systemic” value is recorded as “did not normalize BP”.

On to `CCCCc1nc(Cl)c(CO)n1Cc1ccc(-c2ccccc2-c2nn[nH]n2)cc1` [losartan], for which the “inhibition of prorenin-induced calcium influx” value in experiment [1] (setting [19]) is “completely blocked”. Moreover, the “inhibition of Ang II-induced intracellular calcium increase” value in experiment [1] (losartan 1 μmol/L vs Ang II 10 nmol/L, n=7–11/group) is “blocked”. The “effect on mean arterial BP (MAP)” value in experiment [4] and in experiment [5] was “reduced mean arterial BP” in each case. In [6], the “effect on MAP in normotensive mice” value is on record as “did not alter MAP”. The “inhibition of prorenin-induced ERK-1/2 phosphorylation” value in experiment [7] (losartan, prorenin) is given as “partially blocked”. Besides, in experiment [8] (icv infusion of losartan), the “effect on prorenin-induced hypertension” value was “abolishes prorenin-induced hypertension”. Besides, in [9], the “effect on development of DOCA-salt hypertension” value is recorded as “totally prevents the development of DOCA-salt hypertension”.

Turning to “Ang II: major bioactive peptide of the RAS”, in experiment [1] (Ang II 10 nmol/L, Fluo-4-AM, n=7–11/group), the “intracellular calcium in SH-SY5Y cells” value was “increased intracellular calcium levels”.

Take RILLKKMPSV [HRP]: the “phosphorylated ERK-1/2 levels, peptide alone” value in experiment [7] (PRO20 or HRP alone, 1 μmol/L, 15 minutes, losartan 10 μmol/L) is given as “unaffected”. For the same molecule, in experiment [2], the “inhibition of binding of prorenin to the PRR” value is “no direct inhibitory effect on the binding of prorenin to the PRR”. In addition, in experiment [10], the “ERK-1/2 phosphorylation in the retina” value was “increases phosphorylation of extracellular signal–regulated protein kinase 1 and 2”. Besides, the “effect on diabetic nephropathy in rats” value in experiment [11] (development) is “prevent the development of diabetic nephropathy in rats without affecting hyperglycemia”. In experiment [11] (established), the “effect on established diabetic nephropathy in rats” value is “induce regression of established diabetic nephropathy”. The “effect on cardiac fibrosis” value in experiment [12] was “attenuates the development of cardiac fibrosis”. Moreover, the “effect on beneficial effects of aliskiren on vascular dysfunction” value in [13] was “counteracts the beneficial effects of aliskiren”. Also, in experiment [14], the “conformational change and nonproteolytic activation of prorenin on binding to PRR” value was “inhibits the conformational change and nonproteolytic activation of prorenin”.

B1: human prorenin: unlabeled human prorenin (protein, UniProt P00797 24-406, looked up)
pro-form: LPTDTTTFKRIFLKRMPSIRESLKERGVDMARLGPEWSQPMKRLTLGNTTSSVILTNYMDTQYYGEIGIGTPPQTFKVVFDTGSSNVWVPSSKCSRLYTACVYHKLFDASDSSSYKHNGTELTLRYSTGTVSGFLSQDIITVGGITVTQMFGEVTEMPALPFMLAEFDGVVGMGFIEQAIGRVTPIFDNIISQGVLKEDVFSFYYNRDSENSQSLGGQIVLGGSDPQHYEGNFHYINLIKTGVWQIQMKGVSVGSSTLLCEDGCLALVDTGASYISGSTSSIEKLMEALGAKKRLFDYVVKCNEGPTLPDISFHLGGKEYTLTSADYVFQESYSSKKLCTLAIHAMDIPPPTGPTWALGATFIRKFYTEFDRRNNRIGFALAR
modifications: pro-form
As for B1, the “inhibition of PRO20-FITC binding by unlabeled prorenin” value in experiment [15] is given as “eliminated PRO20-FITC binding”. For the same molecule, the “intracellular calcium in SH-SY5Y cells” value in experiment [1] (setting [19]) is on record as “increased neuronal intracellular calcium”. Besides, the “calcium influx induced relative to Ang II” value in experiment [1] (human prorenin vs Ang II, SH-SY5Y cells) is on record as “to a degree similar to that of Ang II”.

B2: prorenin: prorenin; species not stated at the place (protein, UniProt P00797 24-406, looked up)
pro-form: B1 pro-form
modifications: pro-form
For the molecule B2, the ERK-1/2 phosphorylation result in experiment [7] (prorenin alone, serum-free medium) was “markedly increased ERK-1/2 phosphorylation”. Also, in experiment [16], the “Ang II-dependent plasminogen-activator inhibitor 1 release” value was “increased Ang II–dependent plasminogen-activator inhibitor 1 release”.

B3: mouse prorenin: unlabeled mouse prorenin (protein, UniProt P06281 22-402, looked up)
pro-form: LPTRTATFERIPLKKMPSVREILEERGVDMTRLSAEWGVFTKRPSLTNLTSPVVLTNYLNTQYYGEIGIGTPPQTFKVIFDTGSANLWVPSTKCSRLYLACGIHSLYESSDSSSYMENGSDFTIHYGSGRVKGFLSQDSVTVGGITVTQTFGEVTELPLIPFMLAKFDGVLGMGFPAQAVGGVTPVFDHILSQGVLKEEVFSVYYNRGSHLLGGEVVLGGSDPQHYQGNFHYVSISKTDSWQITMKGVSVGSSTLLCEEGCAVVVDTGSSFISAPTSSLKLIMQALGAKEKRIEEYVVNCSQVPTLPDISFDLGGRAYTLSSTDYVLQYPNRRDKLCTLALHAMDIPPPTGPVWVLGATFIRKFYTEFDRHNNRIGFALAR
modifications: pro-form
Consider B3, for which the “inhibition of PRO20-FITC binding by unlabeled prorenin” value in [17] is reported as “completely blocked”. The “BP during intracerebroventricular infusion of prorenin” value in [18] is listed as “induced a rapid increase in BP”. Also, the “BP in conscious wild-type mice” value in experiment [8] (icv mouse prorenin 2.4 μmol/L, conscious wild-type C57Bl/6J mice) is listed as “increases BP”.

These data come from PMC4902274 (Hypertension, 2014).
